Screening data from PubChem.
M4 antag – CHRM4 antagonism in calcium assay; CHO-hM4 cells, ACh EC80, Fluo-8 calcium fluorescence; inhibition, % at 3 µM; actives 0.73% (n = 360,000); AID 624125;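 active = inhibition above its plate's cutoff, the mean inhibition of sample wells plus 3 SD, cut at about 27% in these data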;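 also: 0% = acetylcholine EC80 with DMSO and 100% = DMSO without agonist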
Target sequence (P08173 whole entry, looked up): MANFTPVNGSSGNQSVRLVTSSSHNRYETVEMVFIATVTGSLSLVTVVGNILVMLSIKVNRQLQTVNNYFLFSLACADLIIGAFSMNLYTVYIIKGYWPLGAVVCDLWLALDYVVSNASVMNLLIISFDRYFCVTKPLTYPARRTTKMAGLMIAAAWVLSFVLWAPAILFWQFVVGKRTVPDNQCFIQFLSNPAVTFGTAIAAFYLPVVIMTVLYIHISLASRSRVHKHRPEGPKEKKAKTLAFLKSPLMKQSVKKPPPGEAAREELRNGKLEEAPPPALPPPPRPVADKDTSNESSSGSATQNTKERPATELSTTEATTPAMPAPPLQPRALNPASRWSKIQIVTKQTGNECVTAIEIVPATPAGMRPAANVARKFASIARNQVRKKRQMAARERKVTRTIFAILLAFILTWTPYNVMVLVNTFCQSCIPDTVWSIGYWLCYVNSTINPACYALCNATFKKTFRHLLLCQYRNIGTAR
M5 ag – agonists of human muscarinic M5 receptor (CHRM5). CHO-K1 hM5 cells, Fluo-8 calcium fluorescence; 0% DMSO wells, 100% maximal acetylcholine response. activation, % at 3 µM. actives 0.19% (n = 360,000). AID 624037;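 active = activation above the run's mean over test compounds plus 3 SD, cut at about 23% in these data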;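 also: signal is peak over basal fluorescence ratio across the kinetic read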
CHRM5 PAM – potentiates acetylcholine response at human M5 receptor. CHO-K1 hM5, Fluo-8 calcium, ACh EC20 PAM; 0% = ACh EC20, 100% = ACh EC100. activation, % at 3 µM. actives 0.3% (n = 360,000). AID 624038;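 active = activation above the run cutoff, the mean activation of all test compounds plus 3 SD, cut at about 18% in these data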
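System – CHO-K1 hM5 cells · Compound – 3 µM, single dose · Incubation – compound preincubation 140 s before EC20 acetylcholine addition · Technique – Fluo-8 calcium fluorescence · Measure – Max/basal fluorescence ratio as % of EC20–EC100 ACh window · Benchmarks – low control EC20 acetylcholine (0%), high control EC100 acetylcholine (100%) · Replication – singlicate, one well per test compound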
M5 antag – CHRM5 antagonism in calcium assay; CHO-hM5 cells, Fluo-8 calcium fluorescence, ACh EC80; P08912; actives 0.59% (n = 360,000); inhibition, % at 3 µM;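 active = inhibition above a per-plate cutoff, the mean of that plate's test compounds plus 3 SD, cut at about 27% in these data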;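 also: 0% = acetylcholine EC80 with DMSO and 100% = DMSO without agonist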
CHRM4 agonist – agonists of human muscarinic M4 receptor (CHRM4). P08173. CHO-K1 hM4/Gqi5, Fluo-8 calcium fluorescence; vehicle 0%, full acetylcholine response 100%. activation, % at 3 µM. actives 0.14% (n = 360,000). AID 624127;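 active = activation above the run mean over all test wells plus 3 SD, cut at about 32% in these data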;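 also: peak over basal fluorescence ratio per well then scaled between controls; 0% = DMSO wells and 100% = acetylcholine at EC100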
CHRM4 PAM – potentiates acetylcholine response at human M4 receptor. P08173. CHO-K1 hM4/Gqi5, Fluo-8 calcium fluorescence, ACh EC20; 0% = ACh EC20, 100% = maximal ACh. activation, % at 3 µM. actives 0.4% (n = 360,000);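 active = activation above its plate's cutoff, the mean activation of sample wells plus 3 SD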
* = called active by the depositor. Rows were chosen to be rich in hits. Some 1.8% of all compounds tested hit in one or more screens of this group.

SMILES | M4 antag | M5 ag | CHRM5 PAM | M5 antag | CHRM4 agonist | CHRM4 PAM
CC(NC(=O)Nc1ccc(Cl)c(Cl)c1)C(c1ccccc1)N1CCOCC1 (centres undefined) | 6 | 18 | -16 | 31* | 73* | -7
O=C(NCc1ccc(F)cc1)C1C2C=CC3(CN(Cc4cccnc4)C(=O)C13)O2 (centres undefined) | -8 | -3 | -3 | 1 | 2 | 28*
O=C(CSc1nc2ccc(NC(=O)CSc3nnnn3Cc3ccccc3)cc2s1)Nc1ccccc1 | 10 | 2 | -6 | 3 | 2 | -3
COc1ccc(NC(=O)CCCC(=O)OCC(=O)c2cccc(OC)c2)cc1 | -8 | -2 | -8 | 6 | 8 | -2
Cc1ccc(NC(=S)NNC(=O)c2cccc([N+](=O)[O-])c2)cc1Cl | -13 | 5 | -26 | 28* | 13 | -19
CN(C)CC(=O)N[C@@H]1C=C[C@@H](CC(=O)NCCN2CCCCC2)O[C@@H]1CO | -19 | 1 | 10 | -13 | 2 | 12
O=S(=O)(NCCCN1CCOCC1)c1ccc2c(c1)OCCO2 | 3 | 2 | 22* | -4 | 0 | -1
CC(=O)N1CCN=C1SCc1c(F)cccc1Cl | -13 | 3 | 2 | 0 | 2 | 20*
Nc1nc(NCCOCCO)nc(NC2CCCCC2)c1[N+](=O)[O-] | 3 | 6 | -4 | 28* | 2 | 3
CCC(=O)N1CCC1(C)C(=O)Nc1nccs1 (centres undefined) | -8 | 0 | -1 | -7 | 0 | -4
CN=c1sc2c(n1C)C(=O)c1ccccc1C2=O | 4 | 4 | 12 | 6 | 1 | 4
CC(=O)NCC(=O)OC(C)C(=O)Nc1ccc(C(C)=O)cc1 (centres undefined) | -1 | 0 | 25* | -5 | 1 | 2
N#C/C(=N\Nc1ccc([N+](=O)[O-])cc1)C(N)=S | -2 | 7 | -20 | 30* | 10 | -23
Cc1cc(C)n(S(=O)(=O)c2ccc(F)cc2)n1 | 6 | -2 | 7 | 10 | 0 | 1
Cc1ccc(CN2[C@@H](CC3CCCCC3)COCCS2(=O)=O)cc1 | 7 | 1 | 0 | 12 | 0 | 0
COc1ccc(/C=C(\NC(=O)c2ccccc2)C(=O)NCc2ccco2)cc1OC | -2 | -1 | -2 | 11 | 2 | -2
CCCCCC[N+](C)(C)CCSSCC[N+](C)(C)CCCCCC | -5 | -5 | 2 | 9 | 0 | 4
Cc1nc(Cl)sc1C(=O)O | 6 | -2 | 1 | -4 | 1 | 34*
CCOC(=O)c1ccc(NC(=S)NN)cc1 | -12 | -5 | 11 | -14 | 1 | 20*
CN(Cc1cccnc1)C(=O)c1cc(COc2ccc3c(c2)CCCC3)on1 | 0 | -1 | -18 | 33* | 15 | -12
Cc1cccc(N2CCN(C(=O)c3ccc(NS(=O)(=O)c4c(C)noc4C)cc3)CC2)c1C | -6 | -6 | -10 | 7 | 7 | -2
CN1CCN(CCCN2c3ccccc3Sc3ccc(Cl)cc32)CC1 | 4 | 0 | -17 | 9 | 7 | -17
O=C(NCCN1CCN(Cc2ccccc2)CC1)c1ccc(CS(=O)(=O)c2c(Cl)cccc2Cl)o1 | 20 | -3 | -8 | 12 | 3 | -10
OC1CC2CCC(C1)N2CCCN1c2ccccc2Sc2ccc(Cl)cc21 (centres undefined) | 37* | -9 | -40 | 26 | 16 | -17
NS(=O)(=O)c1ccc(CCNC(=O)NC2(C(F)(F)F)Oc3ccccc3O2)cc1 | 7 | -13 | 31* | -12 | 0 | -7
SMILES | M4 antag | M5 ag | CHRM5 PAM | M5 antag | CHRM4 agonist | CHRM4 PAM
Nc1ncnc2nc(SCc3ccc(Cl)cc3Cl)[nH]c12 | -5 | -4 | -10 | 3 | 4 | 0
CC(=O)c1ccc(S(=O)(=O)NCCC(=O)NC2CCN(Cc3ccccc3)CC2)cc1 | -19 | -1 | 19* | 3 | 0 | 11
C[C@H](CO)N1C[C@H](C)[C@@H](CN(C)S(=O)(=O)c2ccc(Cl)cc2)Oc2ccc(NS(=O)(=O)c3ccccc3)cc2CC1=O | -15 | -4 | 2 | 10 | 3 | 9
Cc1cc(C)cc(C(=O)Nc2nnc(SCC(=O)NCC3CCCO3)s2)c1 (centres undefined) | 4 | -3 | -3 | 17 | 1 | -2
COc1ccccc1N1C(=O)C2C(C(=O)c3ccccc3)=NN(c3ccc(C)cc3)C2C1=O (centres undefined) | 0 | 8 | 14 | -10 | 1 | -8
CC1CCCN(c2nc3ccsc3c(=O)s2)C1 (centres undefined) | 28* | -7 | -10 | 0 | -3 | -29
CC(C)(O)C#Cc1ccc(CN2CCN(C3CCCCC3)C(CCO)C2)cc1 (centres undefined) | 16 | -8 | -2 | 2 | 1 | -10
O=C1[C@@H](Oc2ccccc2)[C@@H](c2cccnc2)N1c1ccccc1 | -7 | 3 | -4 | -1 | 6 | -8
Cc1c(CCOC(=O)C23CC4(C)CC(C)(CC(C)(C4)C2)C3)sc[n+]1CC(=O)c1ccccc1 | 9 | -10 | -17 | 16 | 0 | -12
CC(C)Cn1c(N)c(C(=O)COC(=O)/C=C/c2cccs2)c(=O)n(C)c1=O | 12 | 8 | -14 | 16 | 14 | -22
CCNC(=O)CC1C(=O)N(CC)C(=S)N1NC(=O)c1ccccc1 (centres undefined) | 21 | 1 | 28* | 29* | 5 | 17*
CC(=O)OC1(C(C)=O)CCC2C3CC(Cl)C4=CC(=O)CCC4(C)C3CCC21C (centres undefined) | 0 | 0 | -6 | 12 | 2 | 1
COC(=O)c1ccc(CN2CCC(CO)(CCOc3ccccc3)CC2)cc1 | 48* | -16 | -29 | 27* | 4 | -16
Cc1n[nH]c(C)c1CCNC(=O)C1CCC(=O)N(CCc2cccc(F)c2)C1 (centres undefined) | -8 | 3 | 24* | -6 | 0 | 10
CC(C)(C)c1ccc(-n2ncc3c2CCCC3NC(=O)C2(C(N)=O)CC2)cc1 (centres undefined) | 16 | 3 | -13 | 28* | 12 | -4
Cc1ccc(C(=O)OCC(=O)c2ccc(S(=O)(=O)N3CCCCC3)cc2)o1 | 2 | -1 | 0 | -3 | 1 | 3
CC(C)(C)C1CCC(CN2C(Nc3ccccc3)=NC[C@@H]2Cc2ccccc2)CC1 (some centres undefined) | 50* | -1 | -20 | 28* | 23 | -14
CCC(=O)c1ccc(SC(=O)N(C)C)cc1O | -1 | -4 | -14 | 11 | 10 | -38
